LEDGF integ inh: blocks HIV-1 LEDGF/p75-dependent DNA integration | TR-FRET IN-LEDGF/p75 DNA integration, Eu/Cy5 | inhibition, % at 3.7 µM | 0.64% of 370,000 active | AID 743269;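 active means inhibition above the screen-wide mean plus 3 SD, cut at about 13% in these data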;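 further: signal is the Cy5 over europium emission ratio at 671 and 618 nm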
TDP2 inh: TDP2 (human) inhibition, absorbance primary screen. recombinant TDP2, T5PNP hydrolysis, p-nitrophenol absorbance 415 nm. inhibition, % at 12.8 µM. 0.34% of 370,000 active. AID 720702;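 active means inhibition above the mean of all tested compounds plus 3 SD, set per campaign, cut at about 25% in these data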
Target sequence (O95551 whole entry, looked up): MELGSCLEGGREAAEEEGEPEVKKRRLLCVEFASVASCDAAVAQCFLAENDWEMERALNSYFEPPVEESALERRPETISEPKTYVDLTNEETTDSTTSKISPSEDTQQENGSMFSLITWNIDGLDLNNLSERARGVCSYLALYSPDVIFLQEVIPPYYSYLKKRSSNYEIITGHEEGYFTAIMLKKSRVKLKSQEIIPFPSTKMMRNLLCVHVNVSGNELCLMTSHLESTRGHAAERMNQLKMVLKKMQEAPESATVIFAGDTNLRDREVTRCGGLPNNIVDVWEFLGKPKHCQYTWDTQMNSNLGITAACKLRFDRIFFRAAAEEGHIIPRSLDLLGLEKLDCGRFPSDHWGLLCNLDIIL
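Incubation: 2 h at 37 °C; Test system: recombinant human TDP2; Quantity: enzyme 120 nM; Read-out basis: percent inhibition; Medium: 50 mM Tris-HCl pH 7.5 with Mg2+, KCl, DTT, BSA; Repeats: single replicate; Compound: 12.8 µM single point, 1% DMSO; Signal: epi absorbance; Reagent: 5 mM T5PNP chromogenic substrate; Benchmarks: no-enzyme high, DMSO-plus-enzyme low.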
UHRF1 MBD2 ctr: human UHRF1 methylated DNA binding inhibitors; Q96T88; UHRF1 binding to methylated oligo, TR-FRET; inhibition, % at 4.4 µM; 0.75% of 370,000 active; in the data active means inhibition above about 21%;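 further: UHRF1 SRA domain binding a hemimethylated CpG hairpin DNA probe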
Rin1 Abl inh: inhibitors of human Rin1-Abl protein interaction. TR-FRET Rin1/Abl binding, biochemical. inhibition, % at 7.35 µM. 0.4% of 360,000 active. AID 588664; in the data active means inhibition above about 5%, passing the limit was not always enough
MBD2 inh: MBD2-methylated oligo binding inhibition. Q9UBB5. TR-FRET, MBD2 binding to methylated oligonucleotide. inhibition, % at 4.4 µM. 0.31% of 370,000 active. AID 686964; in the data active means inhibition above about 13%
Numbers stand for hits. Rows were chosen to be rich in hits. Some 1.9% of all compounds tested hit in one or more screens of this group.

Screening Cc1csc(N=Cc2ccc([N+](=O)[O-])o2)n1 returned LEDGF integ inh 20.6, TDP2 inh inactive, UHRF1 MBD2 ctr 21.7, Rin1 Abl inh inactive and MBD2 inh inactive.
`O=C(CC1C(=O)NCCN1C(=O)Nc1ccccc1)Nc1cccc(Cl)c1` (configuration not stated) gave LEDGF integ inh inactive, TDP2 inh inactive, UHRF1 MBD2 ctr 33, Rin1 Abl inh inactive and MBD2 inh inactive.
O=C(Nc1c(-c2ccccc2)[nH][nH]c1=O)c1ccco1 was read as LEDGF integ inh inactive, TDP2 inh inactive, UHRF1 MBD2 ctr 62.8, Rin1 Abl inh inactive and MBD2 inh inactive.
O=C(Cc1ccccc1)NN1C(=O)C2C(C1=O)C1C=CC2C12CC2 (configuration not stated) was read as LEDGF integ inh inactive, TDP2 inh inactive, UHRF1 MBD2 ctr 24, Rin1 Abl inh inactive and MBD2 inh inactive.
Cc1ccccc1N=Cc1cccc(O)c1O was read as Rin1 Abl inh inactive.
For O=C(Nc1ccc(N2C(=O)CC(c3ccccc3)C2=O)c(Cl)c1)c1ccccn1 (configuration not stated) the results were LEDGF integ inh inactive, TDP2 inh inactive, UHRF1 MBD2 ctr inactive and MBD2 inh inactive.
Nc1c2c(nc3ccccc13)CCCC2 was read as LEDGF integ inh inactive, TDP2 inh inactive, UHRF1 MBD2 ctr inactive, Rin1 Abl inh inactive and MBD2 inh inactive.
O=C(O)CCCCCN=Cc1c(O)c2ccccc2oc1=O was read as LEDGF integ inh inactive, TDP2 inh inactive, UHRF1 MBD2 ctr 23, Rin1 Abl inh inactive and MBD2 inh inactive.
For COc1cccc(C2c3[nH]c4ccccc4c3C[C@H]3C(=O)N(C4CCN(Cc5ccccc5)CC4)CC(=O)N23)c1 (some centres not stated) the results were LEDGF integ inh inactive, TDP2 inh inactive, UHRF1 MBD2 ctr inactive, Rin1 Abl inh inactive and MBD2 inh inactive.
`CCOC(=O)C1=NOC(C(C)=O)(C(=O)Nc2cc(C)cc(C)c2)C1` (configuration not stated) gave LEDGF integ inh inactive, TDP2 inh inactive, UHRF1 MBD2 ctr inactive and MBD2 inh inactive.
Screening COC(=O)c1ccc(=O)c2nc3/c(=C/O)c(O)cc(=O)c3[nH]c12 returned LEDGF integ inh 51.8, TDP2 inh inactive, UHRF1 MBD2 ctr 21.1, Rin1 Abl inh 37.9 and MBD2 inh inactive.
CC1CCN(c2ccc(C(=O)O)cc2NS(=O)(=O)c2ccccc2[N+](=O)[O-])CC1 was read as LEDGF integ inh inactive, TDP2 inh inactive, UHRF1 MBD2 ctr inactive and MBD2 inh inactive.
For COC(=O)CSc1nnc(-c2ccc(NS(=O)(=O)c3ccc(C(C)(C)C)cc3)cc2)o1 the results were LEDGF integ inh inactive, TDP2 inh inactive, UHRF1 MBD2 ctr inactive and MBD2 inh inactive.
Cc1cccc(OCCCn2c(=O)oc3ccc(C)cc32)c1 was read as LEDGF integ inh inactive, TDP2 inh inactive, UHRF1 MBD2 ctr 25, Rin1 Abl inh inactive and MBD2 inh inactive.
COc1ccc(C)cc1S(=O)(=O)N(CC(=O)Nc1cccc([N+](=O)[O-])c1)c1ccccc1 was read as LEDGF integ inh inactive, TDP2 inh inactive, UHRF1 MBD2 ctr 31, Rin1 Abl inh inactive and MBD2 inh inactive.
`CCOc1cccc(-c2nc3cc(C)ccc3o2)c1` gave LEDGF integ inh inactive, TDP2 inh inactive, UHRF1 MBD2 ctr 25.7, Rin1 Abl inh inactive and MBD2 inh inactive.
Screening CCN(CC)S(=O)(=O)c1ccc(N2CCCC2)c(NC(=O)c2nn(C)c(=O)c3ccccc23)c1 returned LEDGF integ inh inactive, TDP2 inh inactive, UHRF1 MBD2 ctr inactive, Rin1 Abl inh inactive and MBD2 inh inactive.
Screening CCOC(=O)CCCNC(=O)OC1CC2CC1[C@H]1CCCCN1[C@H]2Cc1ccccc1 (some centres not stated) returned LEDGF integ inh inactive, TDP2 inh inactive, UHRF1 MBD2 ctr inactive and MBD2 inh inactive.
Screening CC1=C(C#N)C(=O)NC(=O)/C1=C/c1ccc(-c2ccc(S(N)(=O)=O)cc2)o1 returned LEDGF integ inh inactive, TDP2 inh inactive, UHRF1 MBD2 ctr inactive, Rin1 Abl inh inactive and MBD2 inh 21.
CC1(C(=O)NCc2ccccc2)Cc2c(-c3cccc(C(N)=O)c3)ccnc2O1 (configuration not stated) was read as LEDGF integ inh inactive, TDP2 inh inactive, UHRF1 MBD2 ctr inactive, Rin1 Abl inh inactive and MBD2 inh inactive.
Screening COc1ccccc1/C=C/C=N/n1c(C)nnc1C returned LEDGF integ inh inactive, TDP2 inh inactive, UHRF1 MBD2 ctr 68, Rin1 Abl inh inactive and MBD2 inh inactive.

Screening data (PubChem BioAssay)
